# Reference: ChEMBL document CHEMBL1687936, “Radiosynthesis and biological evaluation of L- and D-S-(3-[18F]fluoropropyl)homocysteine for tumor imaging using positron emission tomography” (J Med Chem, 2011)
# Key:
# Format in all cases: ADME, cell-based
# [1] = tested on: A-375; test: Cellular uptake in human A375 cells assessed as accumulation per 10^5 cells after 60 mins by gamma-counter; conditions: a-375, 1 h
# Method in brief: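 Cells seeded at 2.5 × 10^5 per well in RPMI-1640 with 10% FBS and 2 mM L-glutamine, attached overnight, then washed with warm PBS. Incubated at 37 °C with 0.37 MBq [18F]tracer in PBS for 2–240 min. Cells washed with ice-cold PBS, lysed in 0.2 N NaOH and counted by γ-counter. Read as % applied dose per 10^5 cells, decay-corrected, n = 3.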
# [2] = tested on: HT-29; test: Drug uptake in human HT-29 cells in presence of amino acid transport system L inhibitor BCH
# Method in brief: (§1)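 Cells were prepared as for the uptake assay and preincubated at 37 °C with inhibitor at 12.5 mmol/L in PBS; controls received PBS. 0.37 MBq [18F]tracer was added and incubated 30 min at 37 °C. Cells were washed cold, lysed and γ-counted. Uptake is given as % of the control group, n = 3.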
# [3] = tested on: A-375; test: Drug uptake in human A375 cells in presence of amino acid transport system L inhibitor BCH; method in brief: as §1
# [4] = tested on: A-375; test: Cellular uptake in human A375 cells after 15 mins by gamma-counter; conditions: a-375, 0.25 h
# Method in brief: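 A375 cells grown in RPMI-1640 with 10% FBS and 2 mM L-glutamine; 2.5×10^5 seeded per well overnight, counts done in triplicate. After a warm PBS wash, cells got 0.37 MBq tracer in 500 μL PBS at 37 °C. Stopped with ice-cold PBS wash, lysed in 0.2 N NaOH, counted in a γ-counter. Decay-corrected % applied dose per 10^5 cells, mean ± SD, n = 3.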
SMILES,Drug uptake [1] [%],Drug uptake [2],Drug uptake [3],Drug uptake [4]
Cl.N[C@@H](CCSCCC[18F])C(=O)O,9,–,–,–
Cl.N[C@H](CCSCCC[18F])C(=O)O,–,Not Active,Not Active,Active
